Compounds with a hit are over-represented: about 2.9% of the library has one in this group of screens.
S100A4 MyoIIA – inhibitors of human S100A4 binding to myosin IIA peptide; P26447; S100A4/TAMRA-MyoIIA peptide fluorescence polarization; inhibition, % at 10.7 µM; hit rate 0.14% among 360,000;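 active = mean inhibition of at least 70% across replicates, with every replicate also reaching that level; inconclusive = mean inhibition reaches 70% but some replicates fall short; inactive = mean inhibition below 70%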
Target sequence (P26447 whole entry, looked up): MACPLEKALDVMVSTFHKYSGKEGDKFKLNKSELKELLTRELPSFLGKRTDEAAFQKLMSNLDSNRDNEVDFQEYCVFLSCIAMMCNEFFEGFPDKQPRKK
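System – human S100A4 monomer protein, biochemical binding assay · Buffer or medium – Calcium-containing HEPES buffer, pH 7.2 · Timing – 5 min between mix addition and reading · Also added – TAMRA-labelled myosin IIA heavy-chain peptide probe, 5 nM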
ERAP1 inh – ERAP1 (human) enzyme inhibition | recombinant ERAP1, Leu-AMC fluorescence, 60 min | inhibition, % at 10.7 µM | hit rate 0.15% among 340,000 | AID 652197;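 active = mean replicate inhibition of at least 30%, or all replicates individually reaching that 30% level; inactive = mean below 30% and not every replicate reaching it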;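 note: 0% = neutral control wells and 100% = L-leucinethiol positive control wells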
CAL PDZ FP-1 – blocks peptide binding to the human CAL PDZ domain; hit rate 0.92% among 300,000; inhibition, % at 24.9 µM; purified CAL PDZ, TMR-peptide fluorescence polarization, 1 h;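 active = mean inhibition of at least 30% with at least half of replicates also reaching 30%; inconclusive = no clear call, values can overlap the other calls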;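 note: 0% = DMSO neutral control and 100% = excess unlabeled competitor peptide PRC23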
CAL PDZ FP-2 – human CAL PDZ-peptide interaction inhibition. purified CAL PDZ, TMR-peptide fluorescence polarization, 1 h. hit rate 0.02% among 330,000. inhibition, % at 20 µM;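 active = highest replicate inhibition of at least 40%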;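 note: plate controls were DMSO neutral control wells for no effect and unlabeled competitor peptide control wells for full effect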
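material = purified tagged CAL PDZ domain construct (CerCALP) | compound dosing = 20 µM, one dose | times = 1 h at RT | measured by = fluorescence polarization from S- and P-plane intensities, G-factor corrected | read-out = inhibition from polarization loss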
DENV2 CPE rescue – protects cells from dengue virus 2 cytopathic effect; AID 651640; CPE inhibition, % at 9.99 µM; DENV2-infected cells, cytopathic effect rescue, plate reader; hit rate 1.7% among 350,000; in the data active = CPE inhibition above about 20%, passing the limit was not always enough; inconclusive = no clear call, values can overlap the other calls; tested in BHK-21 cells;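 note: 0% = median of neutral control wells and 100% = median of positive control wells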
SIRT5 inh – sirtuin-5 (human) deacylase inhibition; hit rate 1.1% among 330,000; AID 652115; Q9NXA8; inhibition, % at 15 µM; Purified SirT5, succinyl-peptide AMC, trypsin-coupled fluorescence; in the data active = inhibition above about 15%; inconclusive = no clear call, values can overlap the other calls
Target sequence (Q9NXA8 whole entry, looked up): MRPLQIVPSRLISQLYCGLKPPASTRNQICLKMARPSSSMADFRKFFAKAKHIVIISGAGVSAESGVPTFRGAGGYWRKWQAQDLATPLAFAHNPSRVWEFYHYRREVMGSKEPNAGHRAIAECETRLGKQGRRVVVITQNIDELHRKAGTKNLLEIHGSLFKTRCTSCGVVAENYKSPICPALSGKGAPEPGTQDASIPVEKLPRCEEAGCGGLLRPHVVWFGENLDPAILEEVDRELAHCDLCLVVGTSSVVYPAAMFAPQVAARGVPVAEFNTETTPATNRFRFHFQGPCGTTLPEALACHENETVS
* = called active by the depositor; ? = inconclusive; nt = no result given.

SMILES	S100A4 MyoIIA	ERAP1 inh	CAL PDZ FP-1	CAL PDZ FP-2	DENV2 CPE rescue	SIRT5 inh
Cc1noc(C)c1NC(=O)Nc1ccc2c(c1)C(=O)N([C@H](C)CO)C[C@H](C)[C@@H](CN(C)S(=O)(=O)c1ccccc1)OCCCC[C@@H](C)O2	2.1	-1.7	nt	nt	-4.9	0.0
CC(=O)N1CCC2(CC1)C/C(=N\NC(=S)Nc1ccccc1F)c1cc(O)ccc1O2	-2.4	-1.3	5.7	-2.3	6.3	-3.5
COc1ccc(N)cc1C#N	-7.6	-0.7	5.3	0.0	-4.0	nt
O=C(C[C@@H]1C[C@H]2c3cc(NS(=O)(=O)c4ccc(F)cc4)ccc3O[C@H]2[C@@H](CO)O1)NCc1ccc(-c2ccccc2)cc1	-7.2	0.4	nt	nt	2.4	15.9*
C[C@@H]1CN([C@@H](C)CO)C(=O)Cc2cc(NC(=O)c3ccncc3)ccc2O[C@H]1CN(C)Cc1ccccc1	-109.8	-3.2	nt	nt	1.4	5.3
Cc1ccc2[nH]c3c(c2c1)CN(C(=O)CN1CCCc2ccccc21)CC3	nt	nt	58.4*	-1.4	nt	nt
C[C@H]1CN([C@@H](C)CO)C(=O)c2cccc(NS(=O)(=O)c3ccccc3)c2O[C@@H]1CN(C)Cc1ccc(Cl)c(Cl)c1	4.5	3.3	nt	nt	85.4*	-3.0
C[C@@H]1CN([C@@H](C)CO)C(=O)c2cc(NC(=O)CCC(F)(F)F)ccc2O[C@@H](C)CCCCO[C@@H]1CN(C)C(=O)C1CCCCC1	8.2	0.0	nt	nt	3.4	-0.8
C[C@@H]1CN([C@@H](C)CO)C(=O)c2cc(-c3ccc(F)cc3)cnc2O[C@H]1CN(C)CC1CCCCC1	2.9	-12.4	nt	nt	3.1	6.3
CC(C)[C@H](NC(=O)c1ccc(Cl)c(Cl)c1)C(=O)N1CCC[C@H]1C(=O)NCCc1ccccc1Cl	-1.9	2.1	nt	nt	23.3*	-0.3
O=C(NCC[C@@H]1CC[C@@H](NS(=O)(=O)c2ccc(Cl)cc2)[C@H](CO)O1)c1ccccc1F	10.8	-0.5	nt	nt	-4.0	18.2*
CCC(=O)NCCc1nc2ccccc2n1CC(=O)c1ccccc1	-2.6	-0.7	nt	0.1	76.3*	-3.5
COc1ccc(S(=O)(=O)N2CCC[C@H]2C(=O)NCc2ccc(Cl)cc2)cc1	-1.8	nt	71.2*	0.1	nt	-2.0
NS(=O)(=O)c1cccc2c1c([N+](=O)[O-])cc1nc(O)c(O)nc12	5.5	10.7	-3.5	-1.1	17.0	16.1*
Cc1ccc(S(=O)(=O)Nc2ccc(Br)cc2C(NCC(=O)O)c2ccccc2)cc1 (stereo unspecified)	nt	nt	0.1	-1.9	nt	nt
C[C@H](CO)N1C[C@H](C)[C@@H](CN(C)S(C)(=O)=O)Oc2ccc(NC(=O)Cc3ccccc3)cc2CC1=O	9.6	0.6	nt	nt	23.1*	7.4
Cc1ccc(S(=O)(=O)N[C@H]2CC[C@@H](CCn3cc(-c4cccc(F)c4)nn3)O[C@H]2CO)cc1	-13.6	-1.8	nt	nt	34.3*	1.9
COc1ccc(CN(C)C[C@H]2OCCCC[C@H](C)Oc3ccc(NS(=O)(=O)c4ccc(Cl)cc4)cc3C(=O)N([C@@H](C)CO)C[C@@H]2C)cc1	1.1	-1.5	nt	nt	29.6*	6.0
Cc1csc(CNc2ncnc3ccc(-c4cccc(Cl)c4)cc23)c1	0.2	-1.6	-1.4	-1.6	-0.6	34.3*
CN(C)S(=O)(=O)c1cccc(NC(=O)CSc2nc3c(cc2C#N)C(=O)CC(C)(C)C3)c1	-1.0	-1.9	-1.3	-3.7	-5.0	nt
C[C@H]1CN([C@@H](C)CO)C(=O)c2cc(NS(C)(=O)=O)ccc2O[C@H]1CN(C)C(=O)Nc1cccc2ccccc12	-37.0	-2.0	nt	nt	1.0	-7.7
OC[C@H]1Nc2ccc(-c3cccc(F)c3)cc2[C@H]2[C@@H]1CCN2Cc1ccc(F)cc1	-9.2	-0.6	nt	nt	-18.1	9.1
CCCNC(=O)C[C@@H]1CC[C@@H]2[C@H](COc3ccc(NC(=O)c4cccc(Cl)c4)cc3C(=O)N2C)O1	34.2	3.0	nt	nt	1.2	-10.7
COc1ccc(CCNC(=O)c2c(C)nn(CC(C)C)c2Cl)cc1OC	-3.3	-2.5	-1.0	-2.6	95.3*	-0.3
Cc1cc(=O)n2nc(N3CCC(C(=O)NCc4ccccc4Cl)CC3)sc2n1	1.0	2.6	5.2	-1.0	14.1	8.3
C[C@@H]1CN([C@H](C)CO)C(=O)c2cc(-c3ccc(F)cc3)cnc2O[C@H]1CN(C)CC1CCCCC1	-1.2	-11.8	nt	nt	-0.7	5.8
C[C@@H]1CN([C@H](C)CO)C(=O)c2cc(NC(=O)CCCN(C)C)ccc2O[C@H]1CN(C)C(=O)Nc1ccc(F)cc1	10.3	0.4	nt	nt	5.7	nt
C[C@@H]1CN([C@H](C)CO)S(=O)(=O)c2ccc(C#CC3CCCC3)cc2O[C@H]1CN(C)C(=O)C1CC1	-5.5	0.4	nt	nt	-11.0	9.3
